# Screening results as filed in PubChem BioAssay.
# Cardio protect: myocardial damage modulation in H9c2 cells; protection from H2O2 cell death, % at 20 µM; actives 0.63% (n = 360,000); H9c2 cardiomyocytes, H2O2 injury protection, ATPLite, 2 h; AID 588492;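 active means compounds giving at least 50% protection of heart cells from peroxide-induced death in the single-dose screen, raw or plate-pattern-corrected value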;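 further: 0% = DMSO wells with peroxide and 100% = DMSO wells without peroxide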
# SENP1 FRET inh: SENP1 (human) catalytic domain inhibition. recombinant SENP1 catalytic domain, CyPet-SUMO1-YPet FRET cleavage. inhibition, % at 10 µM. actives 0.21% (n = 360,000). AID 624204;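 active means inhibition at least 30% at 10 µM, raw YFP signal under a set limit, fluorescence ratio 0.5 to 1.5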;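 further: 0% = enzyme with DMSO and 100% = no enzyme wells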
#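 Controls: no-enzyme wells low, DMSO-plus-enzyme wells high control. Test system: human recombinant His6-tagged SENP1 catalytic domain enzyme. Reagent: SFCypet-SUMO1-SFYpet FRET protein substrate, 25 nM final. Doses: one dose per compound, 10 µM, 0.5% DMSO. Detection: FRET, CFP and YFP emission. Timing: 50 min reaction at room temperature.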
# Pemphigus Ab inh: inhibitors of pemphigus antibody binding to human desmoglein-3; DSG3-coupled beads, scFv-anti-DSG3-GFP binding, flow cytometry; hits give low values; binding (percent of control), % at 10 µM; actives 0.48% (n = 310,000);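 active means binding more than 3 SD below its plate's average and above zero; inconclusive means below that plate limit but binding exactly zero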;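 further: hits lower antibody fragment binding to DSG3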
# Target sequence (P32926 whole entry, looked up, the tested form may be a part): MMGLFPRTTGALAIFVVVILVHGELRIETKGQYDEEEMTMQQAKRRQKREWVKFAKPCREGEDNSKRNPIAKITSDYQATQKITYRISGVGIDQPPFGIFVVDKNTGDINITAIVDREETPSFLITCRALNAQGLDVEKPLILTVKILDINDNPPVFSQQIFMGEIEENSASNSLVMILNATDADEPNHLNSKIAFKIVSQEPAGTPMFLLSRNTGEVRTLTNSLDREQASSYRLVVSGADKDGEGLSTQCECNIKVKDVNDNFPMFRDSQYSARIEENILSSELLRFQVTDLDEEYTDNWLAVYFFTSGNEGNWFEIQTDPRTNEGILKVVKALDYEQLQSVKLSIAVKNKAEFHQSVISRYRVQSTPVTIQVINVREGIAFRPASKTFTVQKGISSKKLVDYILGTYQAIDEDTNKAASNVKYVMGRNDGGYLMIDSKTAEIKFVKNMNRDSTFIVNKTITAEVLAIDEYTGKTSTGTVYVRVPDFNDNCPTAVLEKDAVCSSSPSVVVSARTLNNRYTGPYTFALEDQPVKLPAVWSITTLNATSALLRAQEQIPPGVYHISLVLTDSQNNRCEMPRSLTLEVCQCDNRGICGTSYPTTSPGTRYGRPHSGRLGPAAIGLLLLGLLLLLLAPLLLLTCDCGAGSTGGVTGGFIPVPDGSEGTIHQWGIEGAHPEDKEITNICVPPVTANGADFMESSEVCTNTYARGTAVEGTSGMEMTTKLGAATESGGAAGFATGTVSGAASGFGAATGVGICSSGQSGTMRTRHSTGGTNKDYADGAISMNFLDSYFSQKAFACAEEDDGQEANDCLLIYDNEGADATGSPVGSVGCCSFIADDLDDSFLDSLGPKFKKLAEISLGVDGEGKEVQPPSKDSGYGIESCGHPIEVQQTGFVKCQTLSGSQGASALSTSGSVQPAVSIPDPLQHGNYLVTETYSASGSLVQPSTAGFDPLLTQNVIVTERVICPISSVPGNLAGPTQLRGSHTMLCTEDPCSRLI
# Myeloid diff 2: myeloid differentiation induction; ER-HoxA9 myeloid progenitors, lysozyme-GFP differentiation, flow cytometry; calls only at 10 µM; actives 1% (n = 360,000); AID 624256;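 active means normalized GFP-positive differentiation at or above the plate's own cutoff, the solvent-only control mean plus 3 SD; inconclusive means no clear call, values can overlap the other calls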;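 further: cells exposed to compound for four days before flow analysis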
# Exocytosis inh: blocks lytic granule exocytosis; actives 0.66% (n = 360,000); TALL-104 LAMP-1 surface exposure, flow cytometry; cells stimulated with thapsigargin and PMA; inhibition, % at 10 µM;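 active means inhibition above about 55%, limit read from the data; inconclusive means no clear call, values can overlap the other calls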
# HNF4A DNA FP: change in binding of human HNF4 alpha to DNA; AID 1224865; HNF4a-FITC DNA binding, fluorescence polarization, 1 h; activity change, % at 10 µM; actives 0.3% (n = 360,000); in the data active means activity change above about 30%, passing the limit was not always enough
# Myeloid diff: compounds promoting myeloid differentiation; shares compounds with Myeloid diff 2; ER-HoxA9 myeloid progenitors, GFP/Mac1 double-positive flow; calls only; actives 2% (n = 2,300);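 active means share of green or green-and-red cells above 9 and 9% in run 1 or 4 and 3% in run 2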
# GFP autofluor: compound fluorescence in myeloid differentiation counter-screen; actives 7.4% (n = 2,300); fluorescence response, % (test concentration not listed); AID 651707; ER-HoxA9 myeloid progenitors, no estrogen, GFP autofluorescence flow cytometry; vehicle wells 0%, positive control 100%; shares compounds with Myeloid diff 2;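 active means over 5% cells positive for green fluorescent reporter, or over 2% positive for both it and APC stain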;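 further: range taken on the double positive population between DMSO and positive control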
# * = called active by the depositor; i = inactive; ? = inconclusive; . = no result given; + = active, no number. Most compounds without a hit are left out; they make up all but 3% or so of the library.
SMILES,Cardio protect,SENP1 FRET inh,Pemphigus Ab inh,Myeloid diff 2,Exocytosis inh,HNF4A DNA FP,Myeloid diff,GFP autofluor
Cc1c(N=C2NN=C(c3c[nH]c4ccccc34)CS2)c(=O)n(-c2ccccc2)n1C,-3,-10,85*,+,17,4,i,5
O=C(Nc1nccs1)c1ncc(Cl)c(Cl)c1Cl,6,0,111,i,-3,21,.,.
CCCCN(C(=O)c1cc(-c2ccncc2)nc2ccccc12)c1c(N)n(CC(C)C)c(=O)[nH]c1=O,5,-24,99,i,-4,6,.,.
Cc1ccc(S(=O)(=O)N(C)c2ccc(OCC(=O)N3CCCCC3)cc2)cc1,-10,1,103,i,3,2,.,.
O=C(NCCCn1ccnc1)C(=O)NC1CCCCC1,8,0,115,+,2,-4,i,1
COc1ccc(CCNC(=O)c2ccc3c(=O)n4c(nc3c2)CCC4)cc1OC,2,-1,101,i,0,0,.,.
CC(=O)NC/C(C)=N\Nc1ccc([N+](=O)[O-])cc1,1,14,110,+,-2,10,i,49*
COC(=O)[C@H](NC(=O)c1cc([C@@H](NC(=O)OC(C)(C)C)C(C)C)sc1N)C(C)C,.,-3,.,i,3,6,.,.
CC(C)NC(=O)CSc1nnc(-c2ccc(F)cc2)c2ccccc12,9,1,97,i,-3,3,.,.
O=C(NCCCn1ccnc1)NC(C(F)(F)F)C(F)(F)F,-3,0,.,i,14,-1,i,0
Cc1ccc(S(=O)(=O)Nc2cccc(-c3cn4ccsc4n3)c2)cc1,-17,0,96,i,-4,0,i,1
CCc1ccc2c(c1)NC(=O)C2(C)Cc1ccccc1Cl (centres undefined),-5,1,.,i,-2,3,.,.
Cc1cccn2cc(COc3ccc(-c4ccccc4)cc3)nc12,-20,3,.,+,3,5,+,1
CC(C)c1nnc(NC(=O)Cn2nc(-c3ccc4c(c3)OCCO4)ccc2=O)s1,11,3,98,+,-1,-1,i,0
FC(F)(F)c1ccccc1CN1CCCC(N2CCN(c3ccccc3)CC2)C1 (centres undefined),-8,3,90,i,10,-1,i,10*
CSc1nc2c(cc1C#N)CCC2,5,0,.,i,-4,2,.,.
C=CCC[C@H](CCCCC)OC(=O)/C=C/[C@H](O)[C@@H](O)C[C@H](O)CC=C,.,0,.,i,-1,1,.,.
COc1ccc(CNC(=O)c2cccc3c(-c4cccnc4)coc23)cc1OC,-10,3,.,i,-1,0,i,1
Cn1c(N)nc2nc[nH]c2c1=S,14,1,114,i,1,3,i,0
COc1cc(C)nc(NS(=O)(=O)c2ccc(C)cc2)n1,6,-1,?,i,0,4,i,0
COc1ccccc1-c1noc(CCC(=O)NC2CCCCC2)n1,3,-1,99,i,1,3,.,.
C[n+]1c2n(c3ccccc31)N=C(c1cc(C(C)(C)C)c(O)c(C(C)(C)C)c1)CS2,-26,3,103,+,58*,1,i,0
Cc1nnn(-c2nonc2N)c1C(=O)N/N=C/c1cccc2ccccc12,9,0,74,i,3,11,.,.
O=C1OC(/C(=C\Nc2cc(Cl)ccc2O)[N+](=O)[O-])c2ccccc21 (centres undefined),-7,2,114,i,2,1,i,0
C/C(=N\NC(=O)CNc1ccc(F)cc1)c1cc2ccccc2o1,-2,1,104,+,1,3,i,0
SMILES,Cardio protect,SENP1 FRET inh,Pemphigus Ab inh,Myeloid diff 2,Exocytosis inh,HNF4A DNA FP,Myeloid diff,GFP autofluor
Oc1ccccc1N=Cc1ccc[nH]1,-21,6,111,+,1,-3,i,0
Cc1noc(C)c1CSCC(=O)N(CC(C)C)c1c(N)n(Cc2ccccc2)c(=O)[nH]c1=O,-3,-8,101,i,1,3,.,.
C=CCNc1ncnc2c1ncn2[C@H]1CN(Cc2ccco2)C[C@@H](CO)O1,-1,-1,.,i,-2,-3,.,.
CN1CCN(c2cc3c(c4c2[nH]c2ccccc24)C(=O)CC(C)(C)C3)CC1,-5,-97,106,i,44,0,i,0
Cc1ccc(C)c(/C(O)=C2\C(=O)C(=O)N(CCCn3ccnc3)C2c2ccncc2)c1 (centres undefined),9,8,105,+,-3,1,i,0
CC(CCCN1CCCC1)Nc1ccnc2cc(Cl)ccc12 (centres undefined),1,-26,107,i,-7,5,.,.
C=CCC[C@@H](CCCCC)OC(=O)/C=C/[C@H](O)[C@@H](O)C[C@H](O)CC=C,.,-1,.,+,-4,0,i,0
Clc1cccc(OCc2nc(-c3ccncc3)n[nH]2)c1,6,1,109,i,2,1,i,0
Cc1ccc(C(C(=O)NC2CCCCC2)N(C(=O)Cc2c[nH]c3ccccc23)c2ccccc2)o1 (centres undefined),6,-2,106,+,2,-5,i,0
O=C1c2cccnc2C(Nc2ccccc2)N1Cc1ccco1 (centres undefined),5,-1,103,i,0,6,i,0
N#Cc1c(-c2ccc(C(F)(F)F)cc2)cc(-c2ccccc2)[nH]c1=S,3,1,95,+,-1,-3,i,0
COc1cc(NC(=O)c2cccc3c(-c4cnn(C)c4)coc23)cc(OC)c1OC,64*,-1,.,+,-3,7,i,26*
Cc1cc2cc(C(c3nnnn3CC3CCCO3)N3CCCc4ccccc43)c(=O)[nH]c2cc1C (centres undefined),1,-14,105,i,2,5,i,0
